One block for each compound: values may come before it.
What was measured:
[1] = target: T1, Epidermal growth factor receptor (Homo sapiens, UniProt P00533, L858R/T790M); assay: Inhibition of N-terminal 6x-HIS-tagged human recombinant EGFR (696 to 1022 residues) L858R/T790M mutant expressed in Sf9 cells pre-incubated for 90 mins followed by 1 mM ATP addition by HTRF assay
In short: (§1)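 HTRF kinase assay on the EGFR L858R-T790M kinase domain at 1 mM ATP. Compound with either no preincubation or a 90 min enzyme/compound preincubation.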

[2] = target: T1, Epidermal growth factor receptor; assay: Inhibition of N-terminal 6x-HIS-tagged human recombinant EGFR (696 to 1022 residues) L858R/T790M mutant expressed in Sf9 cells pre-incubated for 0 mins followed by 1 mM ATP addition by HTRF assay; in short: as §1
[3] = target: T1, Epidermal growth factor receptor; assay: Inhibition of EGFR L858R/T790M mutant (unknown origin) phosphorylation expressed in mouse NIH/3T3 cells incubated for 3 hrs by ELISA method; type: cell-based
In short: (§2)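 Engineered NIH-3T3 cells expressing L858R-T790M, L858R or WT EGFR. 3 h compound treatment, then cellular phospho-EGFR target modulation read-out. IC50 averaged from at least duplicates.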

[4] = target: T2, Epidermal growth factor receptor (Homo sapiens, UniProt P00533, L858R); assay: Inhibition of EGFR L858R mutant (unknown origin) phosphorylation expressed in mouse NIH/3T3 cells incubated for 3 hrs by ELISA method; type: cell-based; in short: as §2
[5] = target: T3, Epidermal growth factor receptor (Homo sapiens, UniProt P00533); assay: Inhibition of wild type human EGFR phosphorylation expressed in mouse NIH/3T3 cells incubated for 3 hrs by ELISA method; type: cell-based; in short: as §2
[6] = target: T2, Epidermal growth factor receptor; assay: Inhibition of EGFR L858R mutant phosphorylation in human patient derived H3255 cells incubated for 3 hrs by ELISA method; type: cell-based
[7] = target: T1, Epidermal growth factor receptor; assay: Inhibition of EGFR L858R/T790M mutant phosphorylation in human patient derived H1975 cells incubated for 3 hrs by ELISA method; type: cell-based
[8] = Inhibition of EGFR E746 to A750 deletion mutant phosphorylation in human patient derived HCC827 cells incubated for 3 hrs by ELISA method; type: cell-based; conditions: HCC827, 3 h
In short: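 HCC827 cells plated at 7500/well in 5% FBS/RPMI and left overnight at 37 °C. Then 3 h with a 12-point compound dilution series, no EGF stimulation. Lysed in Triton/protease/phosphatase-inhibitor buffer. Phospho-EGFR (Y1173) read by sandwich ELISA: anti-EGFR capture, anti-phospho-EGFR, anti-rabbit-HRP, chemiluminescence. IC50 from at least duplicates.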

[9] = target: T1, Epidermal growth factor receptor; assay: Inhibition of N-terminal 6x-HIS-tagged human recombinant EGFR (696 to 1022 residues) L858R/T790M mutant expressed in Sf9 cells pre-incubated for 90 mins followed by 10 uM ATP addition by HTRF assay
[10] = target: T2, Epidermal growth factor receptor; assay: Inhibition of N-terminal 6x-HIS-tagged human recombinant EGFR (696 to 1022 residues) L858R mutant expressed in Sf9 cells pre-incubated for 90 mins followed by 10 uM ATP addition by HTRF assay
[11] = target: T3, Epidermal growth factor receptor; assay: Inhibition of N-terminal 6x-HIS-tagged wild type human recombinant EGFR (696 to 1022 residues) expressed in Sf9 cells pre-incubated for 90 mins followed by 10 uM ATP addition by HTRF assay
[12] = target: T3, Epidermal growth factor receptor; assay: Inhibition of wild type EGFR phosphorylation in human HaCaT cells incubated for 3 hrs by ELISA method; type: cell-based
[13] = Glutathione reactivity assessed as GSH adduct formation incubated for 1 hr using 10 mM glutathione
In short: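 Compound incubated 1 h with 10 mM glutathione; GSH adduct formation measured.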

[14] = Oral bioavailability in balb/c mouse at 20 mg/kg by liquid chromatography-tandem mass spectrometry; type: ADME, organism-based; conditions: in vivo
In short: (§3)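 Rodent PK in male balb/c mice and male Wistar rats; plasma drug levels by LC-MS/MS. Mouse oral dosing at 20 mg/kg, with compounds given as a 0.5% methylcellulose/0.5% Tween 80 suspension or as solutions (PEG300/D5W, or ethanol/PEG300 with Solutol or D5W), depending on compound.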

[15] = Antitumor activity against human NCI-H1975 cells xenografted in Foxn1 nude mouse assessed as reduction in tumor volume at 20 mg/kg, po qd for 5 days relative to untreated control; type: functional
In short: (§4)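 Female Foxn1 nude mice, H1975 cells inoculated subcutaneously. Randomized into groups once tumors reached 150−200 mm³, then dosed by oral gavage once daily for 5 days in 0.5% MC/0.5% Tween80 suspension (10 μL/g). Tumor volumes by caliper, (length × width × width)/2. %T/C = 100 × ΔT/ΔC, or % regression = 100 × ΔT/T_initial when ΔT < 0. Body weight recorded daily.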

Cytochrome P450 2D6 = Cytochrome P450 2D6 (Homo sapiens, UniProt P10635); assay: Inhibition of CYP2D6 (unknown origin); type: ADME
[16] = Aqueous solubility of the compound at pH 6.8; type: physicochemical
Mus musculus [17] = assay: Toxicity in human NCI-H1975 cells xenografted Foxn1 nude mouse assessed as change in body weight at 50 mg/kg, po qd for 5 days (reference value: […]); type: organism-based; conditions: in vivo, 120 h
Mus musculus [18] = assay: Toxicity in human NCI-H1975 cells xenografted Foxn1 nude mouse assessed as change in body weight at 20 mg/kg, po qd for 5 days (reference value: […]); type: organism-based; conditions: in vivo, 120 h
[19] = Time duration during which free plasma concentration stays above in-vitro IC50 level in human NCI-H1975 cells xenografted Foxn1 nude mouse at 20 mg/kg, po qd for 5 days; type: ADME, organism-based; conditions: in vivo, 120 h
In short: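 H1975 xenografts in Foxn1 nude mice, oral dosing once daily for 5 days. Plasma sampled after the last dose on day 5, at 30 min, 3 h, 7 h and 24 h. Free drug exposure was compared with in vitro cellular IC50 across the dosing interval.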

Cytochrome P450 2C9 = Cytochrome P450 2C9 (Homo sapiens, UniProt P11712); assay: Inhibition of CYP2C9 (unknown origin); type: ADME
[20] = Intrinsic clearance in human liver microsomes; type: ADME; conditions: read-out: CLH
Cytochrome P450 3A4 = Cytochrome P450 3A4 (Homo sapiens, UniProt P08684); assay: Inhibition of CYP3A4 (unknown origin); type: ADME
[21] = Antitumor activity against human NCI-H1975 cells xenografted in Foxn1 nude mouse assessed as reduction in tumor volume at 50 mg/kg, po qd for 5 days relative to untreated control; type: functional; in short: as §4
[22] = Clearance in balb/c mouse at 5 mg/kg, iv by liquid chromatography-tandem mass spectrometry; type: ADME, organism-based; conditions: in vivo; in short: as §3
[23] = AUC in balb/c mouse at 20 mg/kg, po by liquid chromatography-tandem mass spectrometry; type: ADME, organism-based; conditions: in vivo; in short: as §3
[24] = Intrinsic clearance in mouse liver microsomes; type: ADME; conditions: read-out: CLH

T1 sequence (P00533 25-1210 T790M/L858R limits assumed): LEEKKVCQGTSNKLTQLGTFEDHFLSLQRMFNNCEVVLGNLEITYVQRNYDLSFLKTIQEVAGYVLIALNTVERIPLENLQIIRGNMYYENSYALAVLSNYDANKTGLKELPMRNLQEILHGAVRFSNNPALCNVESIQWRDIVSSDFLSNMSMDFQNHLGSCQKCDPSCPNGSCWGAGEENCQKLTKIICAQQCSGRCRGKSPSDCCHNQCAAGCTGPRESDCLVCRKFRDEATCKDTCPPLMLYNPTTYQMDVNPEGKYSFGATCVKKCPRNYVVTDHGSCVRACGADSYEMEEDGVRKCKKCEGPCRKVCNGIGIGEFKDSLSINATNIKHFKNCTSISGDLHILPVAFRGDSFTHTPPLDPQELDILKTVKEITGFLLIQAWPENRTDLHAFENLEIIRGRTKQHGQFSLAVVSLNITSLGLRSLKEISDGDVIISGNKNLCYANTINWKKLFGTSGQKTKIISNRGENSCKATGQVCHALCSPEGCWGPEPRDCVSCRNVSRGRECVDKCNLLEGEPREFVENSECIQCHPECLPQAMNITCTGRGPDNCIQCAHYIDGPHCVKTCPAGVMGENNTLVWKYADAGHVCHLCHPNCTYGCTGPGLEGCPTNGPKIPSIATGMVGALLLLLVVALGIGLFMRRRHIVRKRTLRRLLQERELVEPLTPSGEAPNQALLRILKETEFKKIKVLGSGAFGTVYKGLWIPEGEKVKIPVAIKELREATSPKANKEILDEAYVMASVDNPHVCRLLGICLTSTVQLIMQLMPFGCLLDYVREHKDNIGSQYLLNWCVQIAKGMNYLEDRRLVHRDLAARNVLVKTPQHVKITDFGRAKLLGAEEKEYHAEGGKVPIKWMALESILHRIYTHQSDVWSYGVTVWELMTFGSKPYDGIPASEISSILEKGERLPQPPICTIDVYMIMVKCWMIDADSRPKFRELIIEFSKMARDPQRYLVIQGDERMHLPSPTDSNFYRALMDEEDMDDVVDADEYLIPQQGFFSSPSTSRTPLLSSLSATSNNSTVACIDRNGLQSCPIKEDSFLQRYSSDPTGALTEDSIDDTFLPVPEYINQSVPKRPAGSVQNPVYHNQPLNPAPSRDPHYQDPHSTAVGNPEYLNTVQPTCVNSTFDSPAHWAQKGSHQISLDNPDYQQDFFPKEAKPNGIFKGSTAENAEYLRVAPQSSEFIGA
T3 sequence (P00533 whole entry): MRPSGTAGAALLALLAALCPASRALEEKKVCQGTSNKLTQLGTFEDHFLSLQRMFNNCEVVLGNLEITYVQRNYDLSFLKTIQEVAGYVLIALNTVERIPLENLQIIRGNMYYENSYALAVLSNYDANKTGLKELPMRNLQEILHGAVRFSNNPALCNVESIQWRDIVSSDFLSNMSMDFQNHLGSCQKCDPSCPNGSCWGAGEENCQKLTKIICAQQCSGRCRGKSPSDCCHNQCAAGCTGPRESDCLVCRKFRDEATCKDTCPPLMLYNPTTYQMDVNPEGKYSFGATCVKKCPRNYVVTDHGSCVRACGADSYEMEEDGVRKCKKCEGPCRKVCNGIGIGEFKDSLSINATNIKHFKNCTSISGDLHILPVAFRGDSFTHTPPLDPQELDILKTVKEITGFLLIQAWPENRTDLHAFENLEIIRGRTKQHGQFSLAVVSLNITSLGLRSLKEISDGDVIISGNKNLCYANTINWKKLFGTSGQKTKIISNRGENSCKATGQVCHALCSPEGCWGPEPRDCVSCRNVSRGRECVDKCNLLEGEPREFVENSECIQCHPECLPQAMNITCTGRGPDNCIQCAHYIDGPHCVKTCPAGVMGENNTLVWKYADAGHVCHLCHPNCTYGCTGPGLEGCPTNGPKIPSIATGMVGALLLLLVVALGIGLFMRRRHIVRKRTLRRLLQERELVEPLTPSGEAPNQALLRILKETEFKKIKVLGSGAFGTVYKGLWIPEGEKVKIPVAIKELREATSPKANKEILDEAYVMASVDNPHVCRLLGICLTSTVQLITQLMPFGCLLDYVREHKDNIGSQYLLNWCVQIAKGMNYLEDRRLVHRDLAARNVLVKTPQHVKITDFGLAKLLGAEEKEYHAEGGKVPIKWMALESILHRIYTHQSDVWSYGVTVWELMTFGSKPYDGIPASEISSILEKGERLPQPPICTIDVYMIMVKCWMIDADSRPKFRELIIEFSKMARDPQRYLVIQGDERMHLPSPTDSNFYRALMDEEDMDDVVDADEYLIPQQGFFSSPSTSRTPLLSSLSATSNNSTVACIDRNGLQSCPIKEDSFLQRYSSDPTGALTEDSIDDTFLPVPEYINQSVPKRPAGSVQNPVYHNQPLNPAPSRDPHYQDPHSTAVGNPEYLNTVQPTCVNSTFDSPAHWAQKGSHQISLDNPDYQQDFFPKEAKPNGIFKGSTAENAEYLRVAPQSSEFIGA
T2 sequence (P00533 25-1210 L858R limits assumed): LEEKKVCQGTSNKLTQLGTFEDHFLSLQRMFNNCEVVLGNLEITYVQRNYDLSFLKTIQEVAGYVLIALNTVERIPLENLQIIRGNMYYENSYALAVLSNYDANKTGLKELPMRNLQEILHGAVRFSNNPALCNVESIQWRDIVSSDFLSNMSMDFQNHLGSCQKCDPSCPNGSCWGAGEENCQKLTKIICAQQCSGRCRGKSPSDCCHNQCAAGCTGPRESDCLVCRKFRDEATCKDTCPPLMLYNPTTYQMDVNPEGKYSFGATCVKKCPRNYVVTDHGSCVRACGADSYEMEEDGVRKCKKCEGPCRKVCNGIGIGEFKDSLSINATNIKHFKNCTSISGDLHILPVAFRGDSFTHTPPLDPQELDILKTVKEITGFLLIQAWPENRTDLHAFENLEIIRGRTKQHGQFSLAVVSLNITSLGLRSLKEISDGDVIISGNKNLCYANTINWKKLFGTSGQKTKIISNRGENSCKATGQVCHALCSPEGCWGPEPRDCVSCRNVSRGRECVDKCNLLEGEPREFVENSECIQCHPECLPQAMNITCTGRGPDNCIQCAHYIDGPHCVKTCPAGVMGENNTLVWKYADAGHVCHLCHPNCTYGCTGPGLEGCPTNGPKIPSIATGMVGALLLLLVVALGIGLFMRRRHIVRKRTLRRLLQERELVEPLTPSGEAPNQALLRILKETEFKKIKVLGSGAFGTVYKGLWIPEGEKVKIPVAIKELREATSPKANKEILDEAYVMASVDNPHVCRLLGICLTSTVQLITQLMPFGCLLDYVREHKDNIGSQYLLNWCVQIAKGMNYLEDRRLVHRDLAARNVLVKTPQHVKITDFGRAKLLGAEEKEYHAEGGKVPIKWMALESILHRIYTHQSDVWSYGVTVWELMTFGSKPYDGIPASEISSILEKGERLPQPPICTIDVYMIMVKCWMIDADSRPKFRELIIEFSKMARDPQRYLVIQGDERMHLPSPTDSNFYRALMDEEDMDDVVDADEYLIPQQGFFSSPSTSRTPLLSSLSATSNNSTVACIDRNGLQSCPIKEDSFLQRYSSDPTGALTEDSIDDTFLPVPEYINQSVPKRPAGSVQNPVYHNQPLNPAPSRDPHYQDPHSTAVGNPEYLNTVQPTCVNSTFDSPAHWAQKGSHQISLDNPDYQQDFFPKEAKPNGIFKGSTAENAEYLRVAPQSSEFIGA
Sequence of Cytochrome P450 2D6 (P10635 whole entry): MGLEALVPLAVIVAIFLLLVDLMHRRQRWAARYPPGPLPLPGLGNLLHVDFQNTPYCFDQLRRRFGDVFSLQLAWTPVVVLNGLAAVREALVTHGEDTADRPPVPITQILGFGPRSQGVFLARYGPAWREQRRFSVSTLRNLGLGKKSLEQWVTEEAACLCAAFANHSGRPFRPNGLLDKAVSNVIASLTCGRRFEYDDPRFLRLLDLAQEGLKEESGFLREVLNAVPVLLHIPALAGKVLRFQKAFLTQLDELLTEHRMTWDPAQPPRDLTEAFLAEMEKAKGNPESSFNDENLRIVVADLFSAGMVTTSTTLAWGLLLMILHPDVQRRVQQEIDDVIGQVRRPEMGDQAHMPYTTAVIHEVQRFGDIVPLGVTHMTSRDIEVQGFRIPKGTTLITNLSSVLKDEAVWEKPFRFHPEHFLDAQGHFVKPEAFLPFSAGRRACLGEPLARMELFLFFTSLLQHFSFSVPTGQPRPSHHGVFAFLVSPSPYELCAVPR
Sequence of Cytochrome P450 2C9 (P11712 whole entry): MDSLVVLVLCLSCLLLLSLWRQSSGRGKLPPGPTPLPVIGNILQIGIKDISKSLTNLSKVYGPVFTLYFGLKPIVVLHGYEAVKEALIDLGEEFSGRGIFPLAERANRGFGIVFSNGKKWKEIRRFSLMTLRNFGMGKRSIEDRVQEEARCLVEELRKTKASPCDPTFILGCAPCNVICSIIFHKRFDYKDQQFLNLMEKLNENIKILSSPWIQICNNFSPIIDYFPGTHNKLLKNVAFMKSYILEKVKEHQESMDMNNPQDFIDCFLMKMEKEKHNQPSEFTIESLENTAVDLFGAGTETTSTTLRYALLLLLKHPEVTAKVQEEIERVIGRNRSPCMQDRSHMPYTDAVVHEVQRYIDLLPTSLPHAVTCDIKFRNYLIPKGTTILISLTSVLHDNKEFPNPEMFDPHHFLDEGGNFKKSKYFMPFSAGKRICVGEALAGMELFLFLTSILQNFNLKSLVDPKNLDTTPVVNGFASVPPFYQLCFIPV
Sequence of Cytochrome P450 3A4 (P08684 whole entry): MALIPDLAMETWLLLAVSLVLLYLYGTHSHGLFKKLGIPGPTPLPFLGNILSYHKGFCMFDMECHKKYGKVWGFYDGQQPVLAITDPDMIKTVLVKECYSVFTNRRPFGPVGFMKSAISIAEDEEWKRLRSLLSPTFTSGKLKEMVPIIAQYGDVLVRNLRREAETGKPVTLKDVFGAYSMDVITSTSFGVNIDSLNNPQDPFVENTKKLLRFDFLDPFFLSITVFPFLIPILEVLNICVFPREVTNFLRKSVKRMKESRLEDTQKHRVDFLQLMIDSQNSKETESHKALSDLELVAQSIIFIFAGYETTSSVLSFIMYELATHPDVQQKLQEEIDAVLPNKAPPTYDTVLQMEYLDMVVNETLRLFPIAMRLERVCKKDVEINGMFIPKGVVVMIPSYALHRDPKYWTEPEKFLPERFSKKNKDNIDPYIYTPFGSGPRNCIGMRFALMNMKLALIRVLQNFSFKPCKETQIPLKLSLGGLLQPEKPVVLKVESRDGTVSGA

Compound: C=CC(=O)Nc1ccc(-n2c(NC(=O)c3cccc(C(F)(F)F)c3)nc3cc(C)ccc32)cc1
IC50 [1]: > 50000 nM
IC50 [2]: > 50000 nM

Compound: C=CC(=O)N[C@H]1CC[C@H](n2c(NC(=O)c3cccc(C(F)(F)F)c3)nc3cc(C)ccc32)CC1
IC50 [1]: > 50000 nM
IC50 [2]: > 50000 nM

Compound: Cc1cccc2nc(NC(=O)c3cccc(C(F)(F)F)c3)n([C@H]3CC[C@H](O)CC3)c12
IC50 [9]: 90 nM
IC50 [10]: 680 nM
IC50 [11]: 5270 nM

Compound: C=CC(=O)N[C@H]1CCCC[C@H]1n1c(NC(=O)c2cccc(C(F)(F)F)c2)nc2cc(C)ccc21 (racemic)
IC50 [1]: > 50000 nM
IC50 [2]: > 50000 nM

Compound: C=CC(=O)N1CCC(n2c(NC(=O)c3cccc(C(F)(F)F)c3)nc3cc(C)ccc32)C1 (stereo not given)
IC50 [1]: > 50000 nM
IC50 [2]: > 50000 nM

Compound: Cc1cc(C(=O)Nc2nc3cccc(Cl)c3n2[C@@H]2CCCCN(C(=O)/C=C/CN(C)C)C2)ccn1
Drug metabolism [13]: < 5%

Compound: Cc1cc(C(=O)Nc2nc3cccc(C)c3n2[C@@H]2CCCCN(C(=O)/C=C/CN(C)C)C2)ccn1
IC50 [6]: 3.05 nM
bioavailability [14]: 34%
IC50 [7]: 2.11 nM
T/C [15]: -6%
IC50 (Cytochrome P450 2D6): > 25000 nM
solubility [16]: > 175 µM
Drug metabolism [13]: < 5%
IC50 [12]: 68 nM
Activity (Mus musculus [17]): -5%
IC50 [8]: 1.01 nM
Activity (Mus musculus [18]): -1.1%
Time [19]: <= 14 hr
IC50 (Cytochrome P450 2C9): > 25000 nM
microsomal CLint [20]: 26 µL/min/mg
IC50 (Cytochrome P450 3A4): > 25000 nM
T/C [21]: -65%
clearance [22]: 68.5 mL/min/kg
AUC [23]: 3.53 µM·h
microsomal CLint [24]: 62 µL/min/mg

Compound: C=CC(=O)NCCn1c(NC(=O)c2cccc(C(F)(F)F)c2)nc2cc(C)ccc21
IC50 [1]: > 50000 nM
IC50 [2]: > 50000 nM

Results, then the compound that gave them:

IC50 [1]: > 50000 nM
IC50 [2]: > 50000 nM
Compound: C=CC(=O)N[C@@H]1CCCC[C@H]1n1c(NC(=O)c2cccc(C(F)(F)F)c2)nc2cc(C)ccc21 (racemic)

IC50 [1]: 6810 nM
IC50 [2]: > 50000 nM
Compound: C=CC(=O)NC1CCC(n2c(NC(=O)c3cccc(C(F)(F)F)c3)nc3cc(C)ccc32)C1 (stereo not given)

IC50 [3]: 409 nM
IC50 [1]: 60 nM
IC50 [2]: > 50000 nM
IC50 [4]: > 3720 nM
IC50 [5]: > 10000 nM
Compound: C=CC(=O)N[C@@H]1CCC[C@@H](n2c(NC(=O)c3cccc(C(F)(F)F)c3)nc3cc(C)ccc32)C1 (racemic)

IC50 [3]: 41.4 nM
IC50 [1]: 4 nM
IC50 [2]: > 50000 nM
IC50 [4]: 543 nM
IC50 [5]: > 10000 nM
Compound: C=CC(=O)N[C@H]1CCC[C@@H](n2c(NC(=O)c3cccc(C(F)(F)F)c3)nc3cc(C)ccc32)C1 (racemic)

IC50 [6]: 1040 nM
IC50 [7]: 135 nM
IC50 [8]: 272 nM
IC50 [1]: 4 nM
IC50 [2]: > 50000 nM
Compound: C=CC(=O)Nc1cccc(-n2c(NC(=O)c3cccc(C(F)(F)F)c3)nc3cc(C)ccc32)c1

IC50 [6]: 421 nM
IC50 [7]: 24.7 nM
IC50 [12]: > 10000 nM
IC50 [8]: 153 nM
IC50 [1]: 20 nM
IC50 [2]: > 50000 nM
Compound: C=CC(=O)N1CCCC(n2c(NC(=O)c3cccc(C(F)(F)F)c3)nc3cc(C)ccc32)C1 (stereo not given)

IC50 [1]: > 32800 nM
IC50 [2]: > 50000 nM
Compound: C=CC(=O)Nc1ccccc1-n1c(NC(=O)c2cccc(C(F)(F)F)c2)nc2cc(C)ccc21

From ChEMBL document CHEMBL3860038, “Discovery of (R,E)-N-(7-Chloro-1-(1-[4-(dimethylamino)but-2-enoyl]azepan-3-yl)-1H-benzo[d]imidazol-2-yl)-2-methylisonicotinamide (EGF816), a Novel, Potent, and WT Sparing Covalent Inhibitor of Oncogenic (L858R, ex19del) and Resistant (T790M) EGFR Mutants for the Treatment of EGFR Mutant …” (J Med Chem, 2016)
